bCat nuc transl = alters nuclear translocation of beta-catenin in HeLa cells. immunofluorescence imaging. nuclear translocation activity, % at 5 µM. hit rate 0.3% among 190,000. AID 1665;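 active means nuclear translocation activity above 50% at 5 µM, with a well cell count of 50 or more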;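 further: per-cell ratio of nuclear to cytoplasmic median beta-catenin stain intensity; plate controls were DMSO negative control for no effect and GSK-3 inhibitor IX positive control for full effect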
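Test system: human HeLa cell line; Doses: 5 µM primary, 0.02–20 µM confirmation; Incubation: 24 h compound exposure, 37°C; Detection: beta-catenin immunofluorescence imaging with DAPI; Read-out: beta-catenin nuclear/cytoplasmic ratio, % activation.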
MT stabilize HCS = microtubule stabilizers in HeLa cells | HeLa tubulin immunostaining HCS, 24 h; share of cells brighter than vehicle mean+2SD | % tubulin-high responders, % at 10 µM | hit rate 0.83% among 200,000 | AID 2205;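 active means plate Z-score above 3 for both tubulin-high and condensed-nucleus cell shares, with cell loss under 80%, at 10 µM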;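 further: anti alpha tubulin signal scored within the nucleus-defined area of each cell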
APP 5UTR inh = APP translation inhibition. AID 1285. inhibition, % at 2 µM. hit rate 0.82% among 190,000. SH-SY5Y APP 5'UTR-luciferase reporter, luminescence;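 active means inhibition above a set limit, derived from the sample mean plus 3 SD, cut at about 45% in these data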
BaF3 tox = reduces parental Ba/F3 cell viability, JAK2V617F counter-screen | inhibition, % at 5.6 µM | CellTiter-Glo ATP luminescence | hit rate 1.1% among 220,000;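 active means inhibition above a per-campaign cutoff, the mean inhibition of all tested compounds plus 3 SD, cut at about 27% in these data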;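 further: 0% = DMSO wells and 100% = JAK Inhibitor I control wells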
Ba/F3 V617F tox = reduce viability of Ba/F3 cells dependent on JAK2V617F | Ba/F3 EpoR-JAK2V617F viability, ATP luminescence | inhibition, % at 5.6 µM | hit rate 1.1% among 220,000 | AID 1446;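 active means inhibition above the campaign mean plus 3 SD over all tested compounds, cut at about 24% in these data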;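 further: cytokine-independent growth of Ba/F3 cells driven by EpoR plus mutant JAK2; 0% = DMSO-treated cells and 100% = JAK inhibitor I control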
IEC-6 tox = IEC-6 cytotoxicity, counter-screen for KLF5 inhibitors | luminescence viability | inhibition, % at 5 µM | hit rate 0.78% among 290,000 | AID 1825; in the data active means inhibition above about 22%;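 further: 0% = plate median of test compound wells and 100% = cytotoxic reference compound wells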
* = called active by the depositor; / = not tested or not shown. In the library only some 2.2% were active in any assay of this set; here they are far more common.

SMILES	bCat nuc transl	MT stabilize HCS	APP 5UTR inh	BaF3 tox	Ba/F3 V617F tox	IEC-6 tox
COC(=O)N1C(=O)[C@](c2ccsc2)(C(C)C)N1C(=O)OC	/	/	/	/	/	3
COc1coc(C(O)CN)cc1=O (stereo not given)	/	3	20	8	6	1
CCCCNc1oc(-c2ccc(OC)cc2)nc1S(=O)(=O)c1ccccc1	-2	3	-6	3	2	4
Cc1ccccc1N1C(=O)CC2(CCCC2)CC1=O	-2	1	-2	45*	8	7
O=C(Nc1cc(S(=O)(=O)N2CCCCC2)ccc1O)c1ccccc1NS(=O)(=O)c1ccc(F)cc1	0	4	6	7	0	-9
Cc1ccc(-c2c[n+](Cc3cccc(Cl)c3)c3n2CCC3)cc1	0	/	/	75*	82*	4
Cc1ccc(/C=C(\C#N)C(=O)Nc2cccc(C)n2)cc1	/	/	/	/	/	-6
CCOc1ccc2c(c1)OC(c1ccc(C)cc1)(C(F)(F)F)NC2=O (stereo not given)	-2	6	95*	51*	58*	42*
Cc1ccc(CNCC(O)(c2ccccc2)c2ccccc2)cc1	/	/	/	/	/	3
O=C(NNC(=O)C1CC(c2cccs2)=NO1)Nc1ccc(Cl)cc1 (stereo not given)	/	/	/	/	/	-5
CCc1nc2sc3c(c2c(=O)n1N)CCC3	-4	3	-6	5	1	-1
O=C1[C@@H]2Cc3c([nH]c4ccccc34)C(c3cccc([N+](=O)[O-])c3)N2C(=O)CN1C1CCN(Cc2ccccc2)CC1 (stereo not given in full)	/	/	/	/	/	2
O=c1[nH]c(-c2cccnc2)nc2sc(-c3ccccc3)cc12	120*	20*	75*	6	-2	4
COc1cccc(OCCCCCCN2CCOCC2)c1	/	2	50*	5	4	9
COc1cccc(/C=N\NC(=O)c2ccc(Cn3cc(Br)c([N+](=O)[O-])n3)o2)c1O	-1	2	43	-2	7	0
CCCCSc1nc2sc3c(c2c(=O)n1-c1ccccc1)CCN(C)C3	/	/	/	/	/	-3
O=C(Cc1ccc(Cl)cc1)Nc1ccc(-c2cc3ccccc3oc2=O)c(Cl)c1	102*	8	86*	65*	56*	48*
CC(=O)Nc1ccc(SC[C@H](c2ccccc2)N2CCN(CCc3ccccc3)CCC2=O)cc1	-1	/	/	/	/	/
O=C(Nc1ccc(OCC(F)(F)C(F)F)c(C(F)(F)F)c1)c1ccccc1O	1	3	-9	87*	48*	2
COc1ccc2c(Cl)c(C(=O)N/N=C/c3c(C)[nH]c4ccccc34)sc2c1	78*	22*	-9	7	1	1
CCOc1ccc2c(c1)c(N=NC(=N)N)c(O)n2C	5	8	-2	69*	44*	13
COc1ccccc1CCN=C(N)NS(=O)(=O)c1ccccc1F	/	/	/	/	/	3
COc1cccc(/C=N\n2c(C)nnc2C)c1OC	-2	4	7	-1	-3	-3
Cc1ccsc1C1Nc2ccc3ncccc3c2C2=C1C(=O)CC(C)(C)C2 (stereo not given)	-2	37*	-8	1	-1	8
O=C(c1ccc(Br)cc1)c1cc([N+](=O)[O-])ccc1N1CCOCC1	7	16*	88*	83*	80*	12
SMILES	bCat nuc transl	MT stabilize HCS	APP 5UTR inh	BaF3 tox	Ba/F3 V617F tox	IEC-6 tox
COc1ccc(NC(=S)/N=C(\N)Nc2nc(C)c3ccc(C)cc3n2)cc1	1	5	0	43*	3	13
C(#Cc1ccc(C#CCN2CCCC2)cc1)CN1CCCC1	-1	4	-2	8	5	2
COc1cc(C2C(C#N)=C(N)Oc3cc4c(cc32)OCO4)cc(OC)c1OC (stereo not given)	51*	9	93*	89*	93*	85*
CC(C)Nc1ccc(Nc2ccnc3cc4ccccc4cc23)cc1	-2	/	/	11	18	12
COc1cc(C(=O)N/N=C(\C)Cc2ccccc2)cc(OC)c1OC	-1	3	94*	80*	86*	84*
CCOC(=O)c1c2ccc(OCC(=O)N/N=C/c3ccc(Cl)cc3)cc2n2ccccc12	-2	15	0	9	1	0
CCOC(=O)c1c(CNc2ccncc2)n(C)c2cc(Br)c(O)cc12	4	5	24	41*	38*	-4
O=S(=O)(Nc1ccc2c(c1)nc1n2CCN(Cc2ccccc2)C1)c1ccc(Cl)cc1	-6	30*	-13	5	-1	-2
